Screening results deposited in PubChem BioAssay by several laboratories.
An excerpt weighted towards active compounds, which were near 2.6% of everything screened.
TNAP inh no acc – blocks human TNAP activity with no phosphate acceptor present | P05186 | inhibition, % at 20 µM | purified TNAP, CDP-star luminescence, 30 min | 200,000 compounds, 0.26% hits;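 active = tissue-nonspecific alkaline phosphatase inhibition above about 50% at 20 µM in the single-dose screen, limit read from the data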;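 also: 0% = DMSO negative control and 100% = EDTA positive control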
Target sequence (P05186 whole entry, looked up): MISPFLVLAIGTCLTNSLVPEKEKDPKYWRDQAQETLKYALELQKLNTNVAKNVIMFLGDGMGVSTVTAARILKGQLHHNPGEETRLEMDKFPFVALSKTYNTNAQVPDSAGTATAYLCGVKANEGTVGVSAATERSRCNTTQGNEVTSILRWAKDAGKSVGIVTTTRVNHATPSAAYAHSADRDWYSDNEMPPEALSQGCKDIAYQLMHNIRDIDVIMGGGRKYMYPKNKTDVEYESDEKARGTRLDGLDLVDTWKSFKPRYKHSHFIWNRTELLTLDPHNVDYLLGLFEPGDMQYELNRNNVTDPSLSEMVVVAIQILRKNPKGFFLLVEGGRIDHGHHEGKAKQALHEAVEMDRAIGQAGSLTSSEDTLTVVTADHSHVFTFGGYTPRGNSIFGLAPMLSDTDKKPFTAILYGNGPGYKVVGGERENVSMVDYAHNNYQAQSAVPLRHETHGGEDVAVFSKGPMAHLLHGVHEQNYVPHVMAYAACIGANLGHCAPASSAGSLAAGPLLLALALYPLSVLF
WT yeast gro inh – growth inhibition of WT yeast, mitochondrial fusion screen | mitochondrial fusion phenotypic screen, WT strain | inhibition, % at 10 µM | 190,000 compounds, 2.1% hits; in the data active = inhibition above about 58%; tested in S. cerevisiae
Arbovirus anti – blocks arbovirus infection; inhibition, % at 10 µM; arbovirus infection cell-based antiviral screen; 200,000 compounds, 0.37% hits; in the data active = inhibition above about 30%
TNAP act hiacc – increases human TNAP activity under high phosphate acceptor concentration | P05186 | purified TNAP, CDP-star luminescence, 1 M DEA, 30 min; active compounds read high; 0 = EDTA background, 1 = DMSO-only activity | activation factor at 20 µM | 200,000 tested, under 10 active | AID 1136;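 active = activation factor at least 2 at 20 µM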
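Assay system: human TNAP; Input: enzyme diluted 1/800 final; Reagent: CDP-star luminogenic substrate at 100 µM final; Timing: 30 min, room temperature; Signal: luminescence; Evaluation: TNAP activation factor scaled between EDTA and DMSO control wells.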
TNAP inh hi DEA – blocks human TNAP under high phosphate acceptor concentration. purified TNAP, CDP-star luminescence, 1 M DEA. 200,000 compounds, 0.03% hits. inhibition, % at 20 µM. P05186;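 active = over 50% inhibition of tissue-nonspecific alkaline phosphatase at 20 µM in the single-dose screen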;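 also: plate controls were DMSO wells for no effect and EDTA-quenched wells as full inhibition for full effect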
The depositor's hits bear a star; i = inactive; . = not tested or not shown.

SMILES	TNAP inh no acc	WT yeast gro inh	Arbovirus anti	TNAP act hiacc	TNAP inh hi DEA
Cc1cc(SCC(=O)NCCC2=CCCCC2)nc2ccccc12	-6	69*	3	1	-2
CC1(C)OC(=O)N(c2ccccc2)C12C=Cc1c(ccc3ccccc13)O2 (stereo not given)	-8	78*	-12	1	-4
COc1ccccc1/C=C\C=N\n1c(C2CCCCC2)n[nH]c1=S	33	70*	6	1	2
CCc1ccc(Nc2nnc(SCC(=O)NCCN3C(=O)CSC3=O)s2)cc1	16	2	3	1	2
O=C(COc1ccc(Cl)cc1Cl)NCCCCc1ccccc1	-5	76*	-4	1.1	-6
CCOc1ccc(C(C(=O)NC2CCCC2)N(Cc2ccccc2)C(=O)c2nsc(Cl)c2Cl)cc1 (stereo not given)	0	62*	-31	1	-4
O=C(Nc1nnc(-c2ccc3c(c2)OCCO3)o1)c1ccc(Cc2ccccc2)cc1	-9	61*	-18	1.1	-5
Oc1ccc(Cl)cc1-c1cc(-c2ccccc2)n[nH]1	-90	59*	33*	1	2
O=C(O)c1ccc(S(=O)(=O)c2ccc(Sc3ccc(C(=O)O)c(C(=O)O)c3)cc2)cc1	1	-5	9	1.1	-6
CS(=O)(=O)N1CC(C(=O)NC2CC2)Oc2ccc(Cl)cc21 (stereo not given)	-13	6	3	1	-2
CCOC(=O)CSc1nc2c(sc(=S)n2-c2ccccc2)c(=O)[nH]1	3	-1	22	1	0
CCOCCCNc1nc(C)nc2c1nnn2Cc1c(F)cccc1Cl	-1	4	0	1	-2
CCN(CC)c1ccc(NC(=O)Cn2c(C(C)NC(=O)c3ccc(C)cc3)nc3ccccc32)cc1 (stereo not given)	i	-9	-2	2.3*	-134
CCn1cc(C(=O)NCc2ccc3c(c2)OCO3)c(=O)c2cc(F)c(N3CCN(C(=O)c4ccco4)CC3)cc21	0	21	-32	1	-2
Cc1ccccc1-c1cccc([C@@H]2C[C@H]3CN(Cc4cccnc4)C(=O)[C@]34CCCN24)c1	-13	26	-6	1.1	-8
O=C(CSc1nc2cc(Cl)ccc2o1)NCCc1ccccc1	-11	68*	-1	1	-2
CCCc1ccc(Oc2cn[nH]c2-c2ccc(O)c(C)c2O)cc1	-2	83*	-43	1	0
O=C1C2C3C=CC(CO)(O3)C2C(=O)N1c1ccccc1-c1ccccc1 (stereo not given)	-11	69*	-1	1	0
O=C(NCc1ccccc1)c1ccco1	-2	-16	-2	1	0
Cc1cc(C)n(CC(O)Cn2c3ccc(Cl)cc3c3cc(Cl)ccc32)c(=O)n1 (stereo not given)	2	97*	-35	1	2
O=C(CSCc1ccc(Br)cc1)Nc1ccc(S(=O)(=O)N2CCOCC2)cc1	-10	6	-4	1	-4
CCOc1c(Cl)cc(C(=O)Nc2ccccc2C(=O)O)cc1Cl	-5	-8	43*	1	1
CCCCCCCC(=O)NNC(=O)Cc1ccccc1	-4	-2	4	1	-1
C=CCn1c(C(C)NC(=O)COC)nc2ccccc21 (stereo not given)	-12	-6	5	1	-1
O=c1oc(-c2cccs2)nc2sc3c(c12)CCCC3	-1	10	34*	1	-2
SMILES	TNAP inh no acc	WT yeast gro inh	Arbovirus anti	TNAP act hiacc	TNAP inh hi DEA
CCOc1ccc(CCNC(=O)C2CCC(=O)N2C2CCCCC2)cc1OCC (stereo not given)	-9	20	0	1.1	-8
Cc1ccc2oc(=O)n(CCCOc3ccccc3C)c2c1	-8	64*	-10	1	-3
CCCCNC(=O)CN(c1cccc(Br)c1)S(C)(=O)=O	-9	0	2	1	-2
NNC(=O)c1cc2c(N3CCC(Cc4ccccc4)CC3)ncnc2s1	-13	58*	-17	1	2
CC1CN(C(=O)c2cccc(S(=O)(=O)Nc3ccc(Cl)cc3)c2)CC(C)O1 (stereo not given)	-13	-18	5	1.1	-6
COC(=O)c1sccc1NC(=O)c1cc(-c2cc(C)ccc2C)nc2ccccc12	-4	1	-5	1	1
O=C(CCc1ccccc1)Nc1ncc2c(n1)CCCC2=O	-14	60*	5	1	-3
CCN(c1ccccc1)S(=O)(=O)c1cnc[nH]1	3	59*	18	0.9	8
COC(=O)c1ccc(CN2CCCC(CCC(=O)NCc3ccc(C)o3)C2)cc1 (stereo not given)	-10	-11	-3	1.1	-7
S=C1NC2(CCCCC2)Cc2ccccc21	4	69*	17	1	3
CC1=NN2C(=N)/C(=C\c3ccc(SCc4ccccc4)o3)C(=O)N=C2S1	-1	.	35*	0.9	13
CCOC(=O)c1sc(NC(=O)c2cccs2)cc1C	-3	22	-9	1	4
O=C(NC(=S)Nc1ccc(Cl)cn1)C12CC3CC(CC(C3)C1)C2	16	73*	0	1	5
O=C1CCc2cc(S(=O)(=O)N3CCCC3C(=O)NC3CCCCCCC3)ccc2N1 (stereo not given)	-12	3	-2	1	-2
CN=c1scc(-c2ccco2)n1/N=C/c1ccc(O)c(O)c1	67*	4	-8	0.9	11
CC(=O)OCc1c(F)c(F)c(-n2nc(C)cc2C)c(F)c1F	-13	22	6	1.1	-6
CCN(CC(=O)NC)S(=O)(=O)c1ccc(Br)cc1	-2	1	-1	1	-1
O=C(O)c1cnc(-c2ccccc2)nc1Sc1ccc(Cl)cc1	5	15	66*	1	-2
S=c1[nH]nc(COc2ccccc2)n1/N=C/C=C/c1ccccc1	15	71*	8	0.9	6
O=C1NC2(C=Cc3c(ccc4ccccc34)O2)Oc2ccccc21 (stereo not given)	-1	-4	14	0.9	12
CC(C)(C)c1ccc(Cn2cnc(-c3ccc([N+](=O)[O-])cc3)c2)cc1	4	19	-10	1	5
C=CC[n+]1c(-c2ccc(Cl)cc2Cl)csc1Nc1ccc(NC(C)=O)cc1	-4	86*	-30	1	-1
O=C(Nc1ccccc1C(=O)O)c1cccc(NC(=O)c2ccc(Br)o2)c1	-9	-6	32*	1	-4
CN(c1ccccc1)S(=O)(=O)c1cccc(NC(=O)CC(C)(C)C)c1	-15	10	1	1	-3
O=C(NC(=S)Nc1nc2c(s1)CCCC2)c1ccc(C(=O)c2ccccc2)cc1	6	6	-8	0.9	5
CCc1nn2cc(C(=O)c3cc(C)ccc3O)cnc2c1-c1ccc(F)cc1	22	9	7	1	4
O=c1c2ccccc2c(-c2ccc(Cl)cc2)nn1-c1ccccc1	-12	-6	-5	1	2
CCNc1nc(N2CCCC2)nc(N2CCCC2)n1	-2	13	11	1	-3
CC1=CN2C(=N)/C(=C/c3ccco3)C(=O)N=C2S1	14	8	-14	0.9	9
